Measured values published in ChEMBL document CHEMBL2157880, “Synthesis, antimycobacterial and antibacterial activity of ciprofloxacin derivatives containing a N-substituted benzyl moiety” (2012).
Converted amounts (≈) assume the structure as drawn.

Experiments:
Type in all cases: functional
[1] = tested on: Mycobacterium tuberculosis; test: Antimycobacterial activity against Mycobacterium tuberculosis H37Rv ATCC 27294 by microplate alamar blue assay
Method in brief: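 Microplate Alamar Blue fluorescence assay on strain H37Rv ATCC 27294. MIC was the lowest concentration cutting fluorescence by ≥90% against the mean of replicate bacterium-only controls.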

Klebsiella pneumoniae [2] = test: Antibacterial activity against extended spectrum beta-lactamases producing Klebsiella pneumoniae 10-3 after 18 to 24 hrs by NCCLS method
Method in brief: (§1)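 Standard NCCLS (M100-S11) MIC testing against Gram-positive and Gram-negative strains. Plates were incubated at 35 °C for 18–24 h. The MIC was read as the lowest concentration giving complete inhibition of visible bacterial growth.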

Klebsiella pneumoniae [3] = test: Antibacterial activity against extended spectrum beta-lactamases producing Klebsiella pneumoniae 10-2 after 18 to 24 hrs by NCCLS method; method in brief: as §1
Pseudomonas aeruginosa [4] = test: Antibacterial activity against Pseudomonas aeruginosa 10-9 after 18 to 24 hrs by NCCLS method; method in brief: as §1
Klebsiella pneumoniae [5] = test: Antibacterial activity against extended spectrum beta-lactamases producing Klebsiella pneumoniae 10-1 after 18 to 24 hrs by NCCLS method; method in brief: as §1
Staphylococcus aureus [6] = test: Antibacterial activity against methicillin-sensitive Staphylococcus aureus 10-14 after 18 to 24 hrs by NCCLS method; method in brief: as §1
Klebsiella pneumoniae [7] = test: Antibacterial activity against Klebsiella pneumoniae 10-2 after 18 to 24 hrs by NCCLS method; method in brief: as §1
Escherichia coli [8] = test: Antibacterial activity against Escherichia coli 10-3 after 18 to 24 hrs by NCCLS method; method in brief: as §1
Escherichia coli [9] = test: Antibacterial activity against extended spectrum beta-lactamases producing Escherichia coli 10-2 after 18 to 24 hrs by NCCLS method; method in brief: as §1
Pseudomonas aeruginosa [10] = test: Antibacterial activity against Pseudomonas aeruginosa 10-20 after 18 to 24 hrs by NCCLS method; method in brief: as §1
Enterococcus faecalis [11] = test: Antibacterial activity against Enterococcus faecalis 10-7 after 18 to 24 hrs by NCCLS method; method in brief: as §1
Staphylococcus aureus [12] = test: Antibacterial activity against methicillin-sensitive Staphylococcus aureus 10-11 after 18 to 24 hrs by NCCLS method; method in brief: as §1
Enterococcus faecalis [13] = test: Antibacterial activity against Enterococcus faecalis 10-6 after 18 to 24 hrs by NCCLS method; method in brief: as §1
Escherichia coli [14] = test: Antibacterial activity against extended spectrum beta-lactamases producing Escherichia coli 10-4 after 18 to 24 hrs by NCCLS method; method in brief: as §1
Pseudomonas aeruginosa [15] = test: Antibacterial activity against Pseudomonas aeruginosa 10-18 after 18 to 24 hrs by NCCLS method; method in brief: as §1
Staphylococcus aureus [16] = test: Antibacterial activity against methicillin-resistant Staphylococcus aureus 10-13 after 18 to 24 hrs by NCCLS method
Method in brief: (§2)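 Incubated at 35 °C for 18–24 h under NCCLS (M100-S11) standards. MIC was read as the lowest concentration giving complete inhibition of visible bacterial growth.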

Pseudomonas aeruginosa [17] = test: Antibacterial activity against Pseudomonas aeruginosa 10-15 after 18 to 24 hrs by NCCLS method; method in brief: as §1
Staphylococcus aureus [18] = test: Antibacterial activity against methicillin-resistant Staphylococcus aureus 10-11 after 18 to 24 hrs by NCCLS method; method in brief: as §2
Escherichia coli [19] = test: Antibacterial activity against Escherichia coli 10-1 after 18 to 24 hrs by NCCLS method; method in brief: as §1
Klebsiella pneumoniae [20] = test: Antibacterial activity against Klebsiella pneumoniae 10-3 after 18 to 24 hrs by NCCLS method; method in brief: as §1
Streptococcus pneumoniae [21] = test: Antibacterial activity against Streptococcus pneumoniae 10-1 after 18 to 24 hrs by NCCLS method; method in brief: as §1
Streptococcus pneumoniae [22] = test: Antibacterial activity against Streptococcus pneumoniae 10-6 after 18 to 24 hrs by NCCLS method; method in brief: as §1
[23] = tested on: Staphylococcus epidermidis; test: Antibacterial activity against methicillin-resistant Staphylococcus epidermidis 10-10 after 18 to 24 hrs by NCCLS method; method in brief: as §2
Escherichia coli [24] = test: Antibacterial activity against Escherichia coli 10-2 after 18 to 24 hrs by NCCLS method; method in brief: as §1
[25] = tested on: Staphylococcus epidermidis; test: Antibacterial activity against methicillin-resistant Staphylococcus epidermidis 10-13 after 18 to 24 hrs by NCCLS method; method in brief: as §2
Klebsiella pneumoniae [26] = test: Antibacterial activity against Klebsiella pneumoniae 10-4 after 18 to 24 hrs by NCCLS method; method in brief: as §1
Pseudomonas aeruginosa [27] = test: Antibacterial activity against Pseudomonas aeruginosa 10-12 after 18 to 24 hrs by NCCLS method; method in brief: as §1
[28] = tested on: Staphylococcus epidermidis; test: Antibacterial activity against methicillin-sensitive Staphylococcus epidermidis 10-15 after 18 to 24 hrs by NCCLS method; method in brief: as §2
[29] = tested on: Staphylococcus epidermidis; test: Antibacterial activity against methicillin-sensitive Staphylococcus epidermidis 10-11 after 18 to 24 hrs by NCCLS method; method in brief: as §1
Staphylococcus aureus [30] = test: Antibacterial activity against methicillin-resistant Staphylococcus aureus 10-15 after 18 to 24 hrs by NCCLS method; method in brief: as §2
Escherichia coli [31] = test: Antibacterial activity against Escherichia coli ATCC 25922 after 18 to 24 hrs by NCCLS method; method in brief: as §1
Enterococcus faecium [32] = test: Antibacterial activity against Enterococcus faecium 10-6 after 18 to 24 hrs by NCCLS method; method in brief: as §1
Pseudomonas aeruginosa [33] = test: Antibacterial activity against Pseudomonas aeruginosa 10-5 after 18 to 24 hrs by NCCLS method; method in brief: as §1
Staphylococcus aureus [34] = test: Antibacterial activity against methicillin-sensitive Staphylococcus aureus 10-13 after 18 to 24 hrs by NCCLS method; method in brief: as §1
Staphylococcus aureus [35] = test: Antibacterial activity against Staphylococcus aureus ATCC 2592 after 18 to 24 hrs by NCCLS method; method in brief: as §1
Enterococcus faecalis [36] = test: Antibacterial activity against Enterococcus faecalis 10-5 after 18 to 24 hrs by NCCLS method; method in brief: as §1
Escherichia coli [37] = test: Antibacterial activity against extended spectrum beta-lactamases producing Escherichia coli 10-3 after 18 to 24 hrs by NCCLS method; method in brief: as §1
Enterococcus faecium [38] = test: Antibacterial activity against Enterococcus faecium 10-9 after 18 to 24 hrs by NCCLS method; method in brief: as §1

Compound | MIC [1] [µg/mL] | MIC (Klebsiella pneumoniae [2]) [µg/mL] | MIC (Klebsiella pneumoniae [3]) [µg/mL] | MIC (Pseudomonas aeruginosa [4]) [µg/mL] | MIC (Klebsiella pneumoniae [5]) [µg/mL] | MIC (Staphylococcus aureus [6]) [µg/mL] | MIC (Klebsiella pneumoniae [7]) [µg/mL] | MIC (Escherichia coli [8]) [µg/mL] | MIC (Escherichia coli [9]) [µg/mL] | MIC (Pseudomonas aeruginosa [10]) [µg/mL] | MIC (Enterococcus faecalis [11]) [µg/mL] | MIC (Staphylococcus aureus [12]) [µg/mL] | MIC (Enterococcus faecalis [13]) [µg/mL] | MIC (Escherichia coli [14]) [µg/mL] | MIC (Pseudomonas aeruginosa [15]) [µg/mL] | MIC (Staphylococcus aureus [16]) [µg/mL] | MIC (Pseudomonas aeruginosa [17]) [µg/mL] | MIC (Staphylococcus aureus [18]) [µg/mL] | MIC (Escherichia coli [19]) [µg/mL] | MIC (Klebsiella pneumoniae [20]) [µg/mL] | also measured
COc1cccc(CN2CCN(c3cc4c(cc3F)c(=O)c(C(=O)O)cn4C3CC3)CC2)c1OC | 2 (≈ 4.15 µM) | > 128 | > 128 | 64 (≈ 133 µM) | > 128 | 0.125 (≈ 0.26 µM) | > 128 | > 128 | > 128 | 128 (≈ 266 µM) | 32 (≈ 66.5 µM) | 0.03 (≈ 0.0623 µM) | > 128 | 128 (≈ 266 µM) | 64 (≈ 133 µM) | 32 (≈ 66.5 µM) | 32 (≈ 66.5 µM) | 16 (≈ 33.2 µM) | > 128 | 16 (≈ 33.2 µM) | MIC (Streptococcus pneumoniae [21]): 2 µg/mL (≈ 4.15 µM); MIC (Streptococcus pneumoniae [22]): 32 µg/mL (≈ 66.5 µM); MIC [23]: 8 µg/mL (≈ 16.6 µM); MIC (Escherichia coli [24]): 32 µg/mL (≈ 66.5 µM); MIC [25]: 32 µg/mL (≈ 66.5 µM); MIC (Klebsiella pneumoniae [26]): > 128 µg/mL; MIC (Pseudomonas aeruginosa [27]): 32 µg/mL (≈ 66.5 µM); MIC [28]: 8 µg/mL (≈ 16.6 µM); MIC [29]: 0.25 µg/mL (≈ 0.519 µM); MIC (Staphylococcus aureus [30]): 16 µg/mL (≈ 33.2 µM); MIC (Escherichia coli [31]): 0.5 µg/mL (≈ 1.04 µM); MIC (Enterococcus faecium [32]): 4 µg/mL (≈ 8.31 µM); MIC (Pseudomonas aeruginosa [33]): 32 µg/mL (≈ 66.5 µM); MIC (Staphylococcus aureus [34]): 0.03 µg/mL (≈ 0.0623 µM); MIC (Staphylococcus aureus [35]): 0.06 µg/mL (≈ 0.125 µM); MIC (Enterococcus faecalis [36]): 8 µg/mL (≈ 16.6 µM); MIC (Escherichia coli [37]): > 128 µg/mL; MIC (Enterococcus faecium [38]): 32 µg/mL (≈ 66.5 µM)
COc1cc(Br)c(CN2CCN(c3cc4c(cc3F)c(=O)c(C(=O)O)cn4C3CC3)CC2)cc1OC | > 32 | > 128 | > 128 | 8 (≈ 14.3 µM) | > 128 | 4 (≈ 7.14 µM) | > 128 | > 128 | > 128 | 16 (≈ 28.6 µM) | > 128 | 4 (≈ 7.14 µM) | > 128 | > 128 | 8 (≈ 14.3 µM) | 32 (≈ 57.1 µM) | 16 (≈ 28.6 µM) | 32 (≈ 57.1 µM) | > 128 | 8 (≈ 14.3 µM) | MIC (Streptococcus pneumoniae [21]): 8 µg/mL (≈ 14.3 µM); MIC (Streptococcus pneumoniae [22]): > 128 µg/mL; MIC [23]: > 128 µg/mL; MIC (Escherichia coli [24]): > 128 µg/mL; MIC [25]: 32 µg/mL (≈ 57.1 µM); MIC (Klebsiella pneumoniae [26]): > 128 µg/mL; MIC (Pseudomonas aeruginosa [27]): 8 µg/mL (≈ 14.3 µM); MIC [28]: > 128 µg/mL; MIC [29]: 8 µg/mL (≈ 14.3 µM); MIC (Staphylococcus aureus [30]): 32 µg/mL (≈ 57.1 µM); MIC (Escherichia coli [31]): 0.25 µg/mL (≈ 0.446 µM); MIC (Enterococcus faecium [32]): 8 µg/mL (≈ 14.3 µM); MIC (Pseudomonas aeruginosa [33]): 8 µg/mL (≈ 14.3 µM); MIC (Staphylococcus aureus [34]): 4 µg/mL (≈ 7.14 µM); MIC (Staphylococcus aureus [35]): 2 µg/mL (≈ 3.57 µM); MIC (Enterococcus faecalis [36]): > 128 µg/mL; MIC (Escherichia coli [37]): > 128 µg/mL; MIC (Enterococcus faecium [38]): > 128 µg/mL
